Screening data from PubChem.
RGS4 pot: potentiators or activators of RGS4; 310,000 tested, 0.92% active; HEK293 M3R/inducible RGS4, carbachol calcium flux Fluo4; stronger effect = lower value; B-score at 10 µM; AID 463111;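 active = B-score of the integrated calcium signal more than 4 SD below the library mean, with starting fluorescence not abnormally high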;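 note: negative B-score means reduced calcium response which marks RGS4 activation or potentiation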
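Assay system: Inducible-RGS4 HEK293 cells carrying M3 receptor | Schedule: Compound preincubation 20 min at room temperature before agonist | Signal: Kinetic calcium fluorescence imaging with Fluo4-AM dye, 2 µM | Read-out basis: B score from integrated fluorescence ratio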
MrgX1 ag: activates human MrgX1 receptor signaling | B-score at 10 µM | MrgX1-HEK293 cells, Fluo-4 calcium fluorescence, agonist mode; stronger effect = higher value | 310,000 tested, 0.44% active;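 active = calcium response B-score plate-corrected fluorescence ratio at least 3 library SD, with starting fluorescence B-score inside 5 SD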
Target sequence (Q96LB2 whole entry, looked up): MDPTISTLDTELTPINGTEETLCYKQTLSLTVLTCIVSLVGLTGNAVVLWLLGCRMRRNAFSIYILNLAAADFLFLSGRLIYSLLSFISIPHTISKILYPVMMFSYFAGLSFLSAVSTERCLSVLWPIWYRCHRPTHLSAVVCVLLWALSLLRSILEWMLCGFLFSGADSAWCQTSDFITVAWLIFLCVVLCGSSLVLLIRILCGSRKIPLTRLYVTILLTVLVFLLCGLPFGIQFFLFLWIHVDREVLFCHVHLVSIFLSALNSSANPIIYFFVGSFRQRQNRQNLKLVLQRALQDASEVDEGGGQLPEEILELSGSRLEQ
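Test system: HEK293 cells stably expressing human MrgX1 receptor; amount: 15,000 cells per well; doses: compound delivered in addition one of three; times: overnight plating before 1 h dye loading; detection: Fluo-4 NW calcium-flux fluorescence, kinetic read; read-out basis: B-scored fluorescence response ratio; controls: positive and negative controls per plate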
RGS4 inh: human RGS4 inhibition. HEK293 M3R/RGS4 inducible, Fluo-4 calcium flux; stronger effect = higher value; triggered by carbachol at its EC20. B-score at 10 µM. 310,000 tested, 0.45% active. AID 463165;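 active = B-score, a plate-corrected calcium signal, over three deviations above library mean, with baseline fluorescence within five deviations of library mean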;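 note: RGS4 expression induced by doxycycline in cells with stable M3 receptor; B-score is computed from the integrated fluorescence ratio over baseline after carbachol; higher B-score means a larger calcium signal and so more RGS4 inhibition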
MrgX1 antagonist: blocks BAM8-22 activation of human MrgX1 receptor; Q96LB2; MRGX1-HEK293 calcium flux, Fluo-4, BAM8-22 antagonism; stronger effect = lower value; B-score at 10 µM; 310,000 tested, 1.3% active; AID 588676;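 active = calcium-response B-score plate-corrected more than 3 library SD below zero, starting fluorescence within 5 deviations, no agonist response on first addition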;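 note: peak minus trough fluorescence over baseline after final BAM8-22 challenge near maximal dose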
MrgX1 PAM: allosterically activates human MrgX1 receptor signaling; Q96LB2; MrgX1-HEK293, Fluo-4 calcium flux, FDSS; stronger effect = higher value; B-score at 10 µM; 310,000 tested, 0.63% active; AID 588675;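 active = plate-corrected calcium response at least 3 library SD above typical, normal starting fluorescence, not activating the receptor alone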;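 note: compound read alongside a low EC10 to EC30 dose of BAM8-22 agonist; peak minus trough fluorescence over baseline measured at the second addition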
RGS4 block valid: validation of RGS4 inhibitors; AID 492999; 1,700 tested, 65% active; shares compounds with RGS4 inh; calcium response, % at 10 µM; HEK293 M3R/RGS4, carbachol calcium Fluo-4 fluorescence; carbachol added at its EC20; 0 = buffer wells, 100 = carbachol control;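 active = duplicate-averaged calcium response above the buffer-only control mean plus 5 SD of those controls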;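 note: integrated fluorescence ratio F max minus min over baseline F0; higher response in RGS4-induced cells means RGS4 inhibition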
RGS4 uninduced: non-induced cell nonspecific activity of RGS4 inhibitors | shares compounds with RGS4 inh | HEK293 M3R non-induced, carbachol calcium Fluo-4; submaximal (EC20) carbachol stimulus; buffer wells 0%, carbachol control wells 100% | activity (percent), % at 10 µM | 1,900 tested, 20% active; call rule not given here;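 note: RGS4 induction absent so cells express M3R without RGS4; higher means more calcium signal and flags a non-specific hit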
RGS4 inh ctr2: second RGS4 inhibitor counter-screen in uninduced cells lacking carbachol. shares compounds with RGS4 inh. HEK293 M3R/RGS4 non-induced, Fluo-4 calcium, no carbachol; normalised: buffer wells 0%, carbachol wells 100%. calcium response (agonist-mode artifact), % at 10 µM. 1,900 tested, 22% active. AID 493001;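 active = duplicate-averaged calcium rise in uninduced cells above buffer wells' mean plus 5 SD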
The depositor's hits bear a star; i = inactive; . = no result shown. In the library only some 3.5% were active in any assay of this set; here they are far more common.

SMILES	RGS4 pot	MrgX1 ag	RGS4 inh	MrgX1 antagonist	MrgX1 PAM	RGS4 block valid	RGS4 uninduced	RGS4 inh ctr2
Cc1ccc(N(CC(=O)NC2CCCCC2)C(=O)CNC(=O)c2ccco2)c(C)c1	i	i	i	i	i	.	.	.
O=[N+]([O-])c1cccnc1S(=O)(=O)c1ccccc1	i	i	i	i	i	.	.	.
CCOc1cccc(-c2c(C(=O)N/N=C/c3cccs3)nnn2-c2nonc2N)c1	i	i	5.6*	i	i	30%*	i	i
CC1CCN(C(=O)c2cc(Cl)ccc2NC(=O)c2ccco2)CC1	i	i	i	i	i	.	.	.
COc1ccccc1NC(=O)C1CCN(C(=O)c2ccco2)CC1	i	i	i	i	i	.	.	.
Oc1ccc(C[C@@H]2CNCCN2CCC23CC4CC(CC(C4)C2)C3)cc1	i	i	i	i	i	.	i	16%*
CCOc1cc(/C=C2\N=C(SCC)SC2=O)cc([N+](=O)[O-])c1OC(C)=O	i	i	i	i	i	.	.	.
COc1ccc(NC(=O)c2cc(-c3cccc(OC)c3)on2)cc1	i	i	i	i	i	.	.	.
COC(=O)c1ccc(S(=O)(=O)c2ccc(Cl)cc2)c(N)c1	i	i	i	i	i	.	.	.
COC(=O)C1=C(CS(=O)(=O)c2ccc(C)cc2)NC(=O)NC1c1ccc(OC)c(OC)c1 (stereo not given)	i	i	i	i	i	i	i	i
Cc1cc(C)n2nc(Sc3ncccc3[N+](=O)[O-])nc2n1	i	i	9.5*	i	i	28%*	34%*	i
Oc1ccc(C[C@@H]2CNCCN2CCc2cc(C(F)(F)F)cc(C(F)(F)F)c2)cc1	i	i	i	i	i	.	.	.
COc1ccc(/C=C2\Oc3cc(OCC(=O)N4CCC(C(=O)O)CC4)ccc3C2=O)c(OC)c1	i	i	i	i	i	.	.	.
Cc1ccccc1C1C(C#N)=C2N=C(N)c3ccccc3N2C2=C1C(=O)CCC2 (stereo not given)	i	i	i	i	i	.	.	.
Cc1ccc(C)c(Oc2cc(F)nc(N)n2)c1	i	i	i	i	i	.	.	.
O=C(Nc1ccc(F)cc1F)NC1CCCCCCC1	i	i	i	i	i	.	.	.
O=C1Nc2ccccc2/C1=N\N=C\C1=C(N2CCOCC2)C(=C\c2ccccc2)/CC1	i	i	i	i	i	.	i	i
COc1ccc(N(Cc2cc3ccc(C)cc3[nH]c2=O)C(=O)c2ccco2)cc1	i	i	i	i	i	i	i	i
COc1cc2c(cc1OC)-c1cc(Nc3ccccc3)nc(=O)n1CC2	i	i	i	i	i	.	i	93%*
CC(=O)C1=C(C)OC(N)=C(C#N)C1c1cc2cccc(C)c2nc1Cl (stereo not given)	i	i	6.8*	i	i	22%*	34%*	i
C/C(=N\Nc1ccc(C(=O)O)cc1)c1ccc(Br)cc1	i	i	4.7*	i	i	20%*	35%*	i
CCOCCCNC(=S)N(CCO)Cc1cc2cc3c(cc2[nH]c1=O)OCCO3	i	i	i	i	i	i	i	i
CC1C=CCC2C(=O)N(c3cccc(C(=O)Nc4ccc(Br)cc4)c3)C(=O)C12 (stereo not given)	i	i	i	i	i	.	.	.
O=C(C1CCC(Cn2c(=O)[nH]c3ccccc3c2=O)CC1)N1CCN(c2ccccc2)CC1 (stereo not given)	i	i	i	i	i	.	i	i
